KCNK9 inh: blocks the human KCNK9 two-pore domain potassium channel. Q9NPC2. HEK293 KCNK9, FluxOR thallium flux fluorescence; active compounds read low. B-score at 10 µM. 310,000 tested, 1.2% active. AID 488922;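 active = ratio B-score over 3 SD below the library mean, with starting fluorescence within 5 SD of its mean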;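 note: negative B-score means less thallium flux so channel inhibition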
KCNK3 inh: human KCNK3 channel inhibition, primary screen. O14649. CHO-KCNK3 thallium flux, FluxOR fluorescence; active compounds read low. B-score at 10 µM. 340,000 tested, 0.84% active;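 active = B-score under library mean minus 4 SD, starting fluorescence ratio at most library mean plus 5 SD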;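 note: more negative B-score means stronger inhibition of thallium flux through KCNK3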
Target sequence (O14649 whole entry, looked up): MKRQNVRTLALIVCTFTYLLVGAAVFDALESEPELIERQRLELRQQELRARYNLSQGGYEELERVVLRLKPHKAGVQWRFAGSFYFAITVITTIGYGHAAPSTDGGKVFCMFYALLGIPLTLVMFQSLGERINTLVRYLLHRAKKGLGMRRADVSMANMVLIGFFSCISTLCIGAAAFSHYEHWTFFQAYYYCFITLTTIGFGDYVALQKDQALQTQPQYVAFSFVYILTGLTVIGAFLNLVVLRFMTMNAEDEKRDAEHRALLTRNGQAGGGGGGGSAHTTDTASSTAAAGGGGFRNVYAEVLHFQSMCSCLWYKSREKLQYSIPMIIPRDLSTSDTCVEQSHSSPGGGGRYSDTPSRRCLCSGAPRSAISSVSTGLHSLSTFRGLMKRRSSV
hERG rescue: hERG (human) protection from proarrhythmic block | AID 1511 | CHO-hERG, FluxOR thallium flux, dofetilide IC70 present | Q12809 | activation (rescue from dofetilide block), less the hit threshold, % at 10 µM | 310,000 tested, 0.51% active;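 active = activation above the mean of controls blocked by dofetilide plus 5 SD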;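 note: thallium influx through hERG after potassium depolarization seen as dye fluorescence rise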
KCNQ1 act: potentiates or activates the human KCNQ1 potassium channel | CHO-K1 KCNQ1, thallium flux FluxOR fluorescence; active compounds read high | B-score at 10 µM | 310,000 tested, 0.35% active | AID 2648;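 active = fluorescence ratio B-score, a plate-corrected score, at least three library SD, with initial intensity B-score within 5 SD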
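System: Stable KCNQ1 CHO-K1 line | Incubation: 90 min dye loading and 20 min compound exposure, both at room temperature | Measure: Ratio B score | Medium: Assay buffer for compound exposure, DMSO matched across wells | Compound dosing: Single-concentration screen | Probe or stimulus: K+/Tl+ depolarizing stimulus | Measured by: Kinetic FluxOR fluorescence, 10 s baseline plus 110 s post-stimulus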
KCNQ1 inh: inhibitors of human KCNQ1 potassium channel. CHO-K1 KCNQ1, FluxOR thallium flux fluorescence; active compounds read high. B-score at 10 µM. 310,000 tested, 1.3% active;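 active = compounds whose thallium flux B-score, printed positive for inhibition, exceeds three library SD while starting fluorescence stays within three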;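 note: channel opened by potassium depolarization with thallium stimulus after 20 min compound exposure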
Kir21 inh: Kir2.1 (mouse) channel inhibition | P35561 | HEK293-Kir2.1, FluxOR thallium flux fluorescence; active compounds read low | B-score at 10 µM | 310,000 tested, 0.85% active;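 active = fluorescence ratio B-score at or below minus 3 SD of library scores, with starting-brightness B-score within 2 SD, cut at about -4.2 in these data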;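 note: channel flux triggered by added potassium and thallium sulfate stimulus; B-score of peak minus minimum fluorescence over baseline after thallium stimulus; more negative B-score means stronger Kir2.1 block with less thallium influx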
KCNK9 inh conf: confirmation of human KCNK9 potassium channel inhibitors; shares compounds with KCNK9 inh; HEK293 KCNK9 cells, FluxOR thallium flux fluorescence; inhibition, % at 10 µM; 4,900 tested, 43% active; AID 492992;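 active = thallium signal inhibited by more than 5 SD of the compound-free buffer control wells, on both duplicate plates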;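 note: 0% = assay buffer control wells without compound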
Kir21 sel: mouse Kir2.1 off-target activity of KCNK9 modulators | shares compounds with KCNK9 inh | Kir2.1 cells, FluxOR thallium flux fluorescence | inhibition, % at 10 µM | 4,900 tested, 4% active;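 active = thallium signal drop more than 5 SD beyond the mean of the no-compound control wells, seen in both duplicate plates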;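 note: signal is fluorescence rise after thallium addition divided by baseline fluorescence; plate controls were assay buffer only for no effect and full block by chlorpromazine control for full effect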
KCNK9 uninduced: non-induced cell nonspecific activity of KCNK9 modulators | shares compounds with KCNK9 inh | non-induced KCNK9-HEK293, FluxOR thallium flux | inhibition, % at 10 µM | 4,900 tested, 40% active;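 active = thallium signal drop beyond 5 SD of the untreated control mean, on both duplicate plates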;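 note: plate controls were buffer only IC0 wells for no effect and SID17386958 at its maximal inhibitory level for full effect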
Numbers without * were called inactive; i = inactive; / = no result given. Sampled rows, rich in hits. Any-hit rate of the full collection: about 3.8%.

SMILES	KCNK9 inh	KCNK3 inh	hERG rescue	KCNQ1 act	KCNQ1 inh	Kir21 inh	KCNK9 inh conf	Kir21 sel	KCNK9 uninduced
Cc1cccc(CN2CCCC(C(=O)N3CCc4ccccc4C3)C2)c1 (centres undefined)	i	i	-13	i	i	-2.1	i	i	i
COc1ccc(C2=NN(C(=O)c3ccccc3)C(c3cccc([N+](=O)[O-])c3)C2)cc1 (centres undefined)	-18*	i	-8	i	i	-0.79	54%*	i	28%*
COC(=O)c1c(N)sc2c1CCN(c1ncc(C(F)(F)F)cc1Cl)C2	-9.4*	i	-4	i	i	-0.42	38%*	i	i
S=C(NC1CCCCC1)N1CCN(Cc2ccccc2Cl)CC1	i	i	-4	i	i	0.62	/	/	/
O=C(c1cnc(Cl)c(Cl)c1)N1CCC(Cc2ccccc2)CC1	i	i	-8	i	i	-0.05	i	i	i
CC1CCCN(C(=O)N2c3ccccc3Sc3ccccc32)C1 (centres undefined)	-11*	i	-11	i	i	0.63	52%*	i	44%*
Cc1cccc(OCC(O)CN2CCNCC2)c1 (centres undefined)	i	i	-2	i	i	-1.1	/	/	/
CSc1ccccc1NC(=S)NCc1ccc(Cl)cc1	i	i	-7	i	i	1	/	/	/
CC(C)C(=O)Nc1ccc(-c2nc3ccccc3c(=O)o2)cc1	i	i	-20	i	i	0.68	/	/	/
Cc1cc(C)cc(NC(=O)c2cccn2-c2ncc(C(F)(F)F)cc2Cl)c1	i	i	-8	i	i	0.04	i	i	i
CCOc1cc(CN2CCN(Cc3ccc(C)o3)C(CCO)C2)ccc1OC (centres undefined)	i	i	-3	i	i	0.16	/	/	/
CN(C)/C=C/C(=O)c1ccn(S(=O)(=O)c2ccccc2)c1	i	i	-6	i	i	1.2	/	/	/
CCOC(=O)C1CCCN(C(=O)c2cc(Cl)ccc2Cl)C1 (centres undefined)	i	i	-6	i	i	-0.73	/	/	/
CC(=O)N1N=C(c2ccccc2)CC1c1cn(Cc2ccccc2)c2ccccc12 (centres undefined)	-8.4*	i	-8	i	i	0.12	38%*	i	34%*
COC(=O)c1cn(C(=O)c2ccccc2Cl)c2ccccc12	i	i	-5	i	i	0.53	/	/	/
Cc1ccc(OCC(=O)Nc2ccccc2N2CCCC2)c(C)c1	i	i	-9	i	i	-0.23	/	/	/
N#Cc1nc(Cc2ccccc2)oc1N1CCN(c2cccc(Cl)c2)CC1	-11*	i	-9	i	i	0.32	38%*	i	i
c1ccc(-c2ccncn2)cc1	/	i	/	/	/	/	/	/	/
Cc1[nH]nc(-c2ccc(O)c(C)c2O)c1Oc1ccccc1	-14*	i	-17	i	i	-0.42	34%*	i	i
COc1ccc(C(=S)N2CCOCC2)cc1OC(=O)c1ccccc1	i	i	-6	i	i	-1.6	/	/	/
Cc1cc(C(=O)N2CCN(c3ccc([N+](=O)[O-])cc3)CC2)n[nH]1	i	i	-5	i	i	0.42	/	/	/
O=[N+]([O-])c1ccc(C2CCCC/C2=N/OCc2ccc(F)cc2)c([N+](=O)[O-])c1 (centres undefined)	-8.2*	i	-14	i	i	-0.21	76%*	i	32%*
Cc1c(C)n(C(=O)CN2CCN(c3ccccn3)CC2)c2ccccc12	i	i	-16	i	i	0.14	i	i	i

Bioassay records as filed in PubChem.
